A selection: hits, their analogues and other compounds. The true share with any hit is near 1.8%.
APJ agonist: activates the human apelin receptor APJ; P35414; CHO-K1 APJ PathHunter beta-arrestin, luminescence; 0% DMSO wells, 100% apelin; activation, % at 20 µM; 0.11% of 330,000 active;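 active = activation more than six SD over the plate average, tested at 20 µM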
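Test system – PathHunter CHO-K1 APJ (AGTRL-1) beta-arrestin reporter cells · Input – 1000 cells/well · Compound – single test compound dose, 20 µM final, 1% DMSO · Times – compound stimulation 90 min at 25 °C, detection 60 min · Technique – beta-gal luminescence · Read-out basis – APJ–arrestin association signal · Control set – negative DMSO alone, positive Apelin-13 at 10 nM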
B2AR ag: agonists of human beta-2 adrenergic receptor inducing internalization. P07550. Am2.2-beta2AR cells, FAP receptor internalization, flow cytometry. response, % (no concentration beside the values). 0.43% of 340,000 active. AID 504454;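 active = response above a set limit, near 3 SD of response in nonfluorescent compounds, cut at about 42% in these data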
EBI2 block: EBI2 (human) antagonism | 0.81% of 360,000 active | P32249 | EBI2 beta-arrestin recruitment, luminescence, 7a,25-OHC stimulated | inhibition, % at 5 µM | AID 651636; in the data active = inhibition above about 38%;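 note: enzyme fragment complementation signal reports receptor beta-arrestin coupling in cells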
Target sequence (P32249 whole entry, looked up, the tested form may be a part): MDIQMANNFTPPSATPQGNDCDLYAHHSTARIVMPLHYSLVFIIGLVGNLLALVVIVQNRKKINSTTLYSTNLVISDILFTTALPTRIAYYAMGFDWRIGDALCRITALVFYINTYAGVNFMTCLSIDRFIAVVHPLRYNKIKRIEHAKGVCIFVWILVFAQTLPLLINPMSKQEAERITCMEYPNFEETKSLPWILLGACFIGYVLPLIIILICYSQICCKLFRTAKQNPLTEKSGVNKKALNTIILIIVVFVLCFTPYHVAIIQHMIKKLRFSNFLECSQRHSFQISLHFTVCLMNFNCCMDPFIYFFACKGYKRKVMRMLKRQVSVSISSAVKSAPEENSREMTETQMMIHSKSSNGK
CCR6 antag: blocks CCL20-driven beta-arrestin recruitment at human CCR6 | inhibition, % at 20 µM | CHO-K1 CCR6 PathHunter beta-arrestin, luminescence, CCL20-stimulated | 0.49% of 340,000 active | AID 493098 | P51684;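 active = compounds whose inhibition of the agonist-driven luminescence signal at 20 µM reaches about 50%, limit read from the data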;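 note: cells stimulated with CCL20 at 14 nM final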
APJ antag: antagonists of human APJ apelin receptor | P35414 | CHO-K1 APJ beta-arrestin complementation, luminescence | inhibition, % at 20 µM | 0.32% of 330,000 active | AID 2521;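 active = inhibition above about 40% at 20 µM, limit read from the data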;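 note: cells challenged with 10 nM apelin-13 agonist together with compound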
CXCR6 block: blocks human CXCR6 beta-arrestin recruitment. inhibition, % at 20 µM. 0.36% of 360,000 active. CHO-K1 PathHunter CXCR6 beta-arrestin, luminescence. AID 602244; in the data active = inhibition above about 34%, passing the limit was not always enough;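 note: antagonist mode with CXCL16 agonist at 10 nM final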
Each line names hits and unclear results; the compound was inactive in the other large screens.

CC1(C)OC2OC3C(CNCCO)OC(c4ccccc4)OC3C2O1 (configuration not stated)	none (no result: APJ agonist, APJ antag)
S=C(NCCc1ccccn1)Nc1cc(Cl)cc(Cl)c1	none
O=C1C(Nc2ccc(O)cc2)=C/C(=N/S(=O)(=O)c2cccs2)c2ccccc21	B2AR ag 61, CCR6 antag 59 (no result: APJ agonist, APJ antag)
Cc1cccc(C(=O)Nc2ccccc2SCC(=O)Nc2ccc(C)c(Cl)c2)c1	none
CCc1ccc2nc(Nc3nc(COC)cc(=O)[nH]3)nc(C)c2c1	none
O=C(CCCc1ccccc1)Nc1nccs1	none
O=C1Nc2ccc(Br)cc2/C1=C/C(=O)c1ccc2c(c1)OCO2	B2AR ag 55, EBI2 block 85
CN(C)c1ccc(-c2nnc(-c3ccccc3F)o2)cc1	none
O=C1Nc2ccccc2C1=Nc1cccc(Cl)c1	none
CC1(OC(=O)C2CCCC2)C(=O)C=C2C=C(c3ccsc3)N(CCCCO)C=C2C1=O (configuration not stated)	none
O=C(COc1ccc2c3c(c(=O)oc2c1)CCC3)Nc1ccccn1	B2AR ag 61
CN(N=Nc1ccc([N+](=O)[O-])cc1)c1ccccc1	none
C/C=C(\C)C(=O)OC1[C@H](OC(C)=O)C2(CO)C(CC1(C)C)C1=CCC3C4(C)CCC(O[C@@H]5O[C@H](C(=O)O)[C@@H](O[C@@H]6O[C@H](CO)[C@@H](O)[C@H](O)[C@H]6O)[C@H](O)[C@H]5O[C@H]5O[C@H](CO)[C@@H](O)[C@H](O)[C@H]5O)[C@](C)(CO)C4CCC3(C)[C@]1(C)C[C@H]2O (some centres not stated)	B2AR ag 61, CCR6 antag 95, CXCR6 block 82 (no result: APJ agonist, APJ antag)
COc1ccccc1NC(=O)c1cc2c(CO)cnc(C)c2oc1=Nc1cccc(C(N)=O)c1	B2AR ag 58
COc1cccc(C2c3cc4c(cc3OC(C)(N3CCCC3)C2C)OCO4)c1O (configuration not stated)	none (no result: APJ agonist, APJ antag)
CC(=O)Nc1ccc(Nc2ccc3nonc3c2[N+](=O)[O-])cc1	none
O=C(OCn1ncc(Cl)c(Cl)c1=O)c1ccccc1Cl	EBI2 block 51 (no result: APJ agonist, APJ antag)
O=C(CCOc1ccccc1)OCC(=O)c1cc2ccccc2o1	CCR6 antag 85
Cc1ccc(-c2nn(-c3ccccc3)cc2C2CC(c3cccs3)=NN2C(=O)CCCC(=O)O)cc1 (configuration not stated)	B2AR ag 69
CN1CCN(C(=O)c2cnn(-c3ccccc3)c2NC(=O)c2ccccc2)CC1	none
CCC(C)(C)C1CCc2[nH]nc(C(=O)NCc3ccc(OC)cc3)c2C1 (configuration not stated)	none
O=C(/C=C/c1ccncc1)c1ccc(NC(=O)c2ccccc2F)cc1	B2AR ag 51, CCR6 antag 69 (no result: APJ agonist, APJ antag)
COc1ccc(NC(=O)COC(=O)CNC(=O)COc2ccccc2)cc1OC	none
CN(C)CCCNC(=O)C[C@H]1C[C@H](C(=O)N2CCOCC2)[C@@]2(CCC3CCCC3)c3[nH]c4cc(-c5ccco5)ccc4c3CCN2C1=O	B2AR ag 63 (no result: APJ agonist, APJ antag)
CC1(C(=O)NS(=O)(=O)c2ccccc2Cl)CCN1C(=O)c1ccccc1 (configuration not stated)	none (no result: APJ agonist, B2AR ag, CCR6 antag, APJ antag)
CC(=O)Nc1ccc(OCc2cn(CC(=O)c3ccc(O)cc3)nn2)cc1	none (no result: APJ agonist, B2AR ag, CCR6 antag, APJ antag)
Cc1ccc(C(=O)ONc2ccc(N=NC(=O)c3ccccc3O)cc2)cc1	CCR6 antag 56
COc1ccc(/C=C/C(=O)NCc2cccnc2)cc1	none
O=C(Nc1cc(Cl)cc2c1-c1ccc(Cl)cc1C2O)C(Cl)Cl (configuration not stated)	EBI2 block 44 (no result: APJ agonist, APJ antag)
Cc1onc(-c2c(F)cccc2Cl)c1C(=O)Nc1cc(S(=O)(=O)N2CCCCC2)ccc1O	none (no result: APJ agonist, APJ antag)
CCOc1cc(/C=C2\COc3ccccc3C2=O)cc(Br)c1OCC(=O)N(C)C	B2AR ag 55
Cc1noc(C)c1COc1ccc(C(=O)N2CCN(S(=O)(=O)c3ccc(F)cc3)CC2)cc1	none (no result: APJ agonist, APJ antag)
CCCCCCCCCCCC1N=C(N)NC(CCCO)=C1C(=O)OC (configuration not stated)	none (no result: APJ agonist, APJ antag)
CSc1ccc(C2=C/C(=C3/SC(=S)NC3=O)c3ccccc3O2)cc1	CCR6 antag 76, CXCR6 block 45 (no result: APJ agonist, APJ antag)
COc1cc(/C=N/Nc2nc(C)nc3c2cnn3-c2ccccc2)ccc1O	EBI2 block 56 (no result: APJ agonist, APJ antag)
CC(C)(C)NNC(=S)Nc1cccc(C(F)(F)F)c1	none
COC(=O)[C@]12CCCCC=C1N(CCC1=CCCCC1)C(=O)[C@H](CC(=O)NCCCN1CCCC1=O)C2	none (no result: APJ agonist, B2AR ag, CCR6 antag, APJ antag)
COC(=O)C1=C(C)NC(=S)NC1c1ccc(-c2cccc(Cl)c2)o1 (configuration not stated)	B2AR ag 51
CC1(C)CC(=O)C(=Cc2cn(-c3ccccc3)nc2-c2ccccc2)C(=O)C1	none
Cc1ccccc1C1=C/C(=C(\SS/C(C(=O)c2ccc(OCC(=O)O)c(Cl)c2Cl)=C2\C=C(c3ccccc3C)SS2)C(=O)c2ccc(OCC(=O)O)c(Cl)c2Cl)SS1	CCR6 antag 62 (no result: APJ agonist, APJ antag)
CSc1ncccc1C(=O)OCC(=O)c1cc2ccccc2o1	CCR6 antag 50
CN(Cc1cn(C)nc1-c1ccccc1F)C1CCOC1 (configuration not stated)	none
O=C1C=C(c2cccc3c2sc2ccccc23)C[C@@H](c2ccc(F)cc2)C1	EBI2 block 67
Cc1cc(C(=O)CSc2nc(N)cc(=O)[nH]2)c(C)n1CC1CCCO1 (configuration not stated)	none
CNC[C@H](Cc1ccccc1)NC[C@@H](Cc1cccc2ccccc12)NCCc1ccc(C)cc1	B2AR ag 98
Oc1ccc(/C=N/Nc2ccnc3cc(Cl)ccc23)c(O)c1	EBI2 block 46
CN(C)C(=S)N=c1ssc(=S)n1Cc1ccccc1	CCR6 antag 51 (no result: APJ agonist, APJ antag)
O=C(CCl)N1CCN(S(=O)(=O)c2ccc3ccccc3c2)CC1	none
O=C(NNC(=O)c1cc(S(=O)(=O)N2CCOCC2)ccc1Cl)c1ccc(F)cc1	none (no result: APJ agonist, B2AR ag, CCR6 antag, APJ antag)
CC(=O)N1CCC(C(=O)N2c3ccccc3N=C(c3ccc4c(c3)OCO4)C2C(=O)NCc2ccccc2)CC1 (configuration not stated)	none (no result: APJ agonist, B2AR ag, CCR6 antag, APJ antag, CXCR6 block)
CC(NC(=O)/C(C#N)=C/c1ccc([N+](=O)[O-])o1)c1ccccc1 (configuration not stated)	CXCR6 block 50 (no result: CCR6 antag)
COc1ccc2oc(-c3ccc(NC(=O)c4ccc(N5CCOCC5)c([N+](=O)[O-])c4)cc3)nc2c1	none
NC(=O)c1cc(-c2ccccc2)sc1NC(=O)Cc1ccc(S(=O)(=O)N2CCOCC2)s1	EBI2 block 50
CCOc1ccc(N(C)Cc2cc(=O)oc3ccc(OCC)cc23)cc1	none
O=S1(=O)C=C(Sc2nc3cc(Cl)ccc3o2)c2ccccc21	CCR6 antag 74, CXCR6 block 56
Cc1ccccc1NC(=S)NCc1ccc2c(c1)cc(C)n2C	B2AR ag 52

Bioassay records deposited in PubChem BioAssay by several laboratories.
